Reference: ChEMBL document CHEMBL1156796, “Design, synthesis, and antihepatitis B virus activities of novel 2-pyridone derivatives” (J Med Chem, 2010)

How the values were obtained:
Hepatitis B virus [1] = assay: Antiviral activity against HBV infected in human HepG2(2.2.15) cells assessed as inhibition of HBeAg level after 9 days by ELISA; assay type: functional, organism-based; settings: HepG2 2.2.15, 216 h
[2] = Selectivity index, ratio of CC50 for human HepG2(2.2.15) cells to IC50 for HBV infected in human HepG2(2.2.15) cells assessed as inhibition of HBeAg; assay type: functional
[3] = Selectivity index, ratio of CC50 for human HepG2(2.2.15) cells to IC50 for HBV infected in human HepG2(2.2.15) cells assessed as inhibition of HBsAg; assay type: functional
Outline: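 MTT at 5 g/L added 4 h before lysis in 10% SDS/50% DMF, pH 7.2, with OD read at 570 nm. IC50: HBsAg in day-9 supernatants measured by ELISA. SI = CC50/IC50.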

[4] = Selectivity index, ratio of CC50 for human HepG2(2.2.15) cells to IC50 for HBV infected in human HepG2(2.2.15) cells assessed as inhibition of HBV DNA replication; assay type: functional
Hepatitis B virus [5] = assay: Antiviral activity against HBV infected in human HepG2(2.2.15) cells assessed as inhibition of HBV DNA replication after 9 days by PCR; assay type: functional, organism-based
[6] = Cytotoxicity against human HepG2(2.2.15) cells; assay type: cell-based
Hepatitis B virus [7] = assay: Antiviral activity against HBV infected in human HepG2(2.2.15) cells assessed as inhibition of HBsAg level after 9 days by ELISA; assay type: functional, organism-based; settings: HepG2 2.2.15, 216 h
Hepatitis B virus [8] = assay: Antiviral activity against HBV infected in human HepG2(2.2.15) cells assessed as inhibition of HBV DNA replication after 9 days by PCR relative to adefovir; assay type: functional
Outline: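 HepG2 2.2.15 cells treated with different dosages of compound; culture supernatants collected nine days after treatment. IC50 taken as the concentration giving 50% inhibition of HBV DNA replication.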

[9] = Hepatitis B virus, HepG2 2.2.15, 216 h, read-out: IC50

| Structure (SMILES) | IC50 (Hepatitis B virus [1]) | Ratio CC50/IC50 [2] | Ratio CC50/IC50 [3] | Ratio CC50/IC50 [4] | IC50 (Hepatitis B virus [5]; [9]) | CC50 [6] | IC50 (Hepatitis B virus [7]) | fold change (FC) (Hepatitis B virus [8]) | IC50 (Hepatitis B virus [5]; hepg2 2.2.15) |
| --- | --- | --- | --- | --- | --- | --- | --- | --- | --- |
| C=CC/N=C(\c1ccc(=O)n(CC=C)c1)c1ccc(OC)cc1O | 40 µM | 0.5 | 0.2 | 1.67 | 12 µM | 20 µM | 98 µM |  |  |
| COc1ccc(C(=O)c2ccc(=O)n(-c3ccc(F)cc3)c2)c(O)c1 | > 118 µM |  |  | >1.2 | 98.3 µM | > 118 µM | > 118 µM |  |  |
| COc1ccc(/C(=N/Cc2ccc(F)cc2F)c2ccc(=O)n(Cc3ccc(F)cc3F)c2)c(O)c1 | 40 µM | 0.25 | 0.77 | 3.33 | 3 µM | 10 µM | 13 µM |  |  |
| COc1ccc(/C(=N/Cc2ccc(F)cc2)c2ccc(=O)n(Cc3ccc(F)cc3)c2)c(O)c1 | > 86.9 µM | <0.12 | <0.12 | 0.15 | 64.5 µM | 10 µM | > 86.9 µM |  |  |
| COc1ccc(/C(=N/Cc2cccc(F)c2)c2ccc(=O)n(Cc3cccc(F)c3)c2)c(O)c1 | 0.5 µM | 16 | 0.62 | 3.81 | 2.1 µM | 8 µM | 13 µM |  |  |
| CCCC/N=C(\c1ccc(=O)n(CCCC)c1)c1ccc(OC)cc1O | 56 µM | 1 | 0.5 | 466.67 | 0.12 µM | 56 µM | 111 µM | 4 |  |
| COc1ccc(C(=O)c2ccc(=O)n(/C=C/Nc3cccc4ccccc34)c2)c(O)c1 | > 97 µM | <2.5 | 3.17 | <0.67 | > 364 µM | 244 µM | 77 µM |  |  |
| CCCCC/N=C(\c1ccc(=O)n(CCCCC)c1)c1ccc(OC)cc1O | 5 µM | 19.6 | 3.38 | 3.27 | 30 µM | 98 µM | 29 µM |  |  |
| COc1ccc(/C(=N/C(C)C)c2ccc(=O)n(C(C)C)c2)c(O)c1 | 54 µM | >2.26 |  |  | > 122 µM | > 122 µM | > 122 µM |  |  |
| COc1ccc(C(=O)c2ccc(=O)n(-c3cccc(C)c3)c2)c(O)c1 | 0.3 µM | 530 | 5.48 | 198.75 | 0.8 µM | 159 µM | 29 µM |  |  |
| COc1ccc(C(=O)c2ccc(=O)n(-c3ccc([N+](=O)[O-])cc3)c2)c(O)c1 | > 109 µM | <1.07 | <1.07 |  |  | 177 µM | > 109 µM |  | Not Active |
| COc1ccc(/C(=N/Cc2ccccc2)c2ccc(=O)n(Cc3ccccc3)c2)c(O)c1 | 4.4 µM | 23.18 | 2.55 | 3.24 | 31.5 µM | 102 µM | 40 µM |  |  |
| COc1ccc(C/N=C(\c2ccc(=O)n(Cc3ccc(OC)cc3)c2)c2ccc(OC)cc2O)cc1 | 2 µM | 16 | 0.89 | 32 | 1 µM | 32 µM | 36 µM |  |  |
| COc1ccc(C(=O)c2ccc(=O)n(C3CCCCC3)c2)c(O)c1 | 0.73 µM | 20.55 | 0.15 | 0.15 | 99.6 µM | 15 µM | 99 µM |  |  |
| C=CCn1cc(C(=O)c2ccc(OC)cc2O)ccc1=O | 58 µM | 4 | 0.84 | 2.3 | 101 µM | 232 µM | 276 µM |  |  |
| CCC/N=C(\c1ccc(=O)n(CCC)c1)c1ccc(OC)cc1O | > 122 µM | <1 | <1 | 3.55 | 33.8 µM | 120 µM | > 122 µM |  |  |
| COc1ccc(/C(=N/C2CCCCC2)c2ccc(=O)n(C3CCCCC3)c2)c(O)c1 | 71 µM | 5.45 | 1.93 | 96.75 | 4 µM | 387 µM | 201 µM |  |  |
